Experimental data taken from paper PMC8594913 (Nature cancer, 2021).
Values belong to the molecule of their own block, whether it stands above or below them.

Columns and labels:
MV4–11 cells [1] = assay: Cell growth–death assay, MV4–11; type: cell-based, human
SKM-1 xenograft = assay: Subcutaneous SKM-1 xenograft; type: in vivo, mouse
[2] = test system: 51 hematologic cancer cell lines; assay: 6-d proliferation, panel of 51 hematologic cancer cell lines; type: cell-based, human
How it was run: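 6-d proliferation run by Horizon Discovery on its 2D OncoSignature panel. Compound given as a 10-point, threefold serial dilution, in triplicate. Growth-death index (GDI) runs from −100 (complete cell death) to 100 (no inhibition). Growth IC50 (gIC50) and GDI are reported per line.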

MV4–11 cells [3] = assay: Global DNA methylation; type: cell-based, human; settings: MV4–11, day 4
How it was run: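 MV4–11 cells plated in 10-cm dishes 24 h before treatment with 0.1% DMSO or compound (8-point, threefold serial dilution). Global 5-methylcytosine was measured, and treated values were normalized to vehicle control.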

[4] = test system: AML cells (MV4–11, GDM-1, SKM-1); assay: Western blotting; type: cell-based, human
How it was run: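 Cells plated in 15-cm dishes 24 h before treatment with 0.1% DMSO or compound (6-point, fivefold serial dilution); GDM-1 cells were treated 2 d at 3.2–10,000 nM. Blots probed with IRDye secondary antibodies and imaged on a LI-COR Odyssey. Total H2AX (and vinculin for GDM-1) served as loading controls.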

[5] = Peripheral blood cell counts, SKM-1 study; type: in vivo, mouse
How it was run: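 SKM-1 xenograft mice. Compound given s.c. twice daily in 10% captisol (pH 4.5–5); reference agent i.p. three times weekly; both at 10 ml kg⁻¹. Blood counts taken at end of dosing (day 28) and after 27 d recovery (day 55), n = 5 per group. One-way ANOVA with Dunnett's test, adjusted P; log₁₀-transformed where variances were unequal.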

MV4–11 xenograft = assay: Subcutaneous MV4–11 xenograft; type: in vivo, mouse
[6] = test system: MV4–11 human systemic AML model; assay: Disseminated MV4–11 AML model, survival; type: in vivo, mouse; settings: 30 d of dosing
Gla1 = Gla1 counter screen; type: biochemical; settings: read-out: Gla1 IC50; n = 40
[7] = Compound stability in media without or with cells; type: physicochemical; settings: 1,000 nM, media without or with MV4–11 cells, 37 °C
How it was run: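 MV4–11 cells, or media alone, plated 24 h before adding compound (100 or 1000 nM) and incubated at 37 °C. Remaining compound was quantified by LC-MS/MS.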

[8] = test system: hemi-methylated hairpin oligonucleotide; assay: DNA binding assay
How it was run: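 Differential scanning fluorimetry on hemi-methylated hairpin oligonucleotide (200 nM) with 100 μM compound or DMSO. Ramp 25–95 °C at 1 °C min⁻¹, fluorescence read after each step. n = 2 biologically independent experiments, two technical replicates each.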

DNMT1 [9] = target: T1, DNMT1 (Homo sapiens, UniProt P26358); assay: Reversibility by rapid dilution; type: biochemical; settings: 100-fold rapid dilution
T1 sequence (P26358 whole entry): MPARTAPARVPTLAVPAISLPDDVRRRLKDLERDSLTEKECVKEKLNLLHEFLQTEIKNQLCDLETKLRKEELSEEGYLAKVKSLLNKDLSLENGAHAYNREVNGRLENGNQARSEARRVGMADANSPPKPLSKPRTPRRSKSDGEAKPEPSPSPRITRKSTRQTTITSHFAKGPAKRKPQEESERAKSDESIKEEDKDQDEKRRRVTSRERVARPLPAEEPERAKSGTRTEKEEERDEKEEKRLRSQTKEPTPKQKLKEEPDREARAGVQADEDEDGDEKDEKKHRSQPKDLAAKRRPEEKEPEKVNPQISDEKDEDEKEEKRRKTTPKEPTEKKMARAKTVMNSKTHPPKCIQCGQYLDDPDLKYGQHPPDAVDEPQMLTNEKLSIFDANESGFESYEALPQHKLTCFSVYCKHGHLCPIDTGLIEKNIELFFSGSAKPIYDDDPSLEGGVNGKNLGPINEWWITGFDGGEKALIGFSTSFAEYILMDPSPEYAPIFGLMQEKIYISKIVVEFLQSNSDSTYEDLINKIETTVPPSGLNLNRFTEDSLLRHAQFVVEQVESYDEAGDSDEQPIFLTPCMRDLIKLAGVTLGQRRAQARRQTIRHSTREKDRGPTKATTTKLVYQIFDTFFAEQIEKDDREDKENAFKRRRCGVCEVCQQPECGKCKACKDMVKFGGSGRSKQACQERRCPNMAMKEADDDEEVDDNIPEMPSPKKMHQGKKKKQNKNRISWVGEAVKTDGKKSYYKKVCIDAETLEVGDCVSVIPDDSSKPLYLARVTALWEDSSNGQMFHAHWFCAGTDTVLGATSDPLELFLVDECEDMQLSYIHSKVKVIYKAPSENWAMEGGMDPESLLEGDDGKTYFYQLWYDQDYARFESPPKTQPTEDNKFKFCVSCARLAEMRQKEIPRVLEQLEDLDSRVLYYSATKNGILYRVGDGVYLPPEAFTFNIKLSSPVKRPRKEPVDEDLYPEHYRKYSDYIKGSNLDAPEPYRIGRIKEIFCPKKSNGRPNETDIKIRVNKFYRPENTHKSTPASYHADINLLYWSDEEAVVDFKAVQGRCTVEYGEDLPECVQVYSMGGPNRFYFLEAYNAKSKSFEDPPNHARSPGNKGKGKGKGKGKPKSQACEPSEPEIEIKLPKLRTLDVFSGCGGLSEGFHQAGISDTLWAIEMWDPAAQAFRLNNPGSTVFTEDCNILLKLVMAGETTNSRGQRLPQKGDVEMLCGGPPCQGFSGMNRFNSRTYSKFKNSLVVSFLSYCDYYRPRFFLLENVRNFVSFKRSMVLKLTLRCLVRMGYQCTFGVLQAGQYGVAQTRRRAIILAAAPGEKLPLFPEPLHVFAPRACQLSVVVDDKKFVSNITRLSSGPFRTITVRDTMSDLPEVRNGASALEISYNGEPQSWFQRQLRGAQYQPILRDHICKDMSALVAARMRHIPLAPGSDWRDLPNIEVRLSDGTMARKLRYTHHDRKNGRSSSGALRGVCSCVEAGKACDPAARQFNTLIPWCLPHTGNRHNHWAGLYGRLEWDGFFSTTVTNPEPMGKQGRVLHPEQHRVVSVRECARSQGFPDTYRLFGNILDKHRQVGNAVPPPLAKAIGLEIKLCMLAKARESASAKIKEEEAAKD
How it was run: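 DNMT1 preincubated 20 min with compound, then the complex was diluted 100-fold by adding substrates. Activity recovery was followed over 70 min by quenching at time points after dilution. Data were fit to a fixed steady-state velocity equation.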

Murine DNMT1 (731–1602) = Murine DNMT1 (731–1602) (Mus musculus, UniProt P13864); assay: Investigation of covalent adduct; type: binding; settings: 25 μM, 20 h, hemi-methylated DNA
Chain of Murine DNMT1 (731–1602) (P13864 731-1602): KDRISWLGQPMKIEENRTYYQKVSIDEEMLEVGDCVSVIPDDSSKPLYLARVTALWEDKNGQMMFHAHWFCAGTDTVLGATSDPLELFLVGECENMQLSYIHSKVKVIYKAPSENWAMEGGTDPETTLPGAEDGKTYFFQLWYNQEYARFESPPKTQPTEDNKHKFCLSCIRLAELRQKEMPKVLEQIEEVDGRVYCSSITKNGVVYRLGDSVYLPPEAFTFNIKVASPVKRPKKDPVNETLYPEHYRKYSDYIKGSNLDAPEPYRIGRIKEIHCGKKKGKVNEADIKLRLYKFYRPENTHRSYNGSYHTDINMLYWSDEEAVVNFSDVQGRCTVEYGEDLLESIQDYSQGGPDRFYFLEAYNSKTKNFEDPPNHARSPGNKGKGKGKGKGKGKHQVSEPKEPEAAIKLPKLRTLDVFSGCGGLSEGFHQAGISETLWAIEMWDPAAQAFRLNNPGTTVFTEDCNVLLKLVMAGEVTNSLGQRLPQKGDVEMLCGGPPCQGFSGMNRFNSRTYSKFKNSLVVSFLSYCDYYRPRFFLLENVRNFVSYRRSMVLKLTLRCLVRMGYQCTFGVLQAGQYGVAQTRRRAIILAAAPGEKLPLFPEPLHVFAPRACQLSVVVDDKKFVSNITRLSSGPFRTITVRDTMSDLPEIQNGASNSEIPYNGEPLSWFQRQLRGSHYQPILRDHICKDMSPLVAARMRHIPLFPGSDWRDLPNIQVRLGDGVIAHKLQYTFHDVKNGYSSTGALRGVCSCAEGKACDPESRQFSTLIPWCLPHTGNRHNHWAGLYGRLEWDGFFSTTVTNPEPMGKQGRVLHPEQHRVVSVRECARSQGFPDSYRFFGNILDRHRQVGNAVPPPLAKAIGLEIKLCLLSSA
How it was run: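 Murine DNMT1 (731–1602, 5.6 μM) incubated 20 h with 14-mer hemi-methylated DNA duplex (25 μM), with or without compound (25 μM). Buffer: 20 mM Tris pH 7.5, 50 mM NaCl, 5 mM DTT, 20% glycerol, 2.5% DMSO. Aliquots diluted fivefold in 0.05% TFA/0.1% formic acid; 20 pmol protein analysed by intact-mass TOF LC–MS for adducts.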

DNMT1 in HepG2 cells = DNMT1 in HepG2 cells (Homo sapiens, UniProt P26358); assay: Cellular thermal shift assay; type: cell-based; settings: HepG2, 90 min
Chain of DNMT1 in HepG2 cells (P26358 whole entry): as the sequence (P26358 whole entry) above

Mouse pharmacokinetics = type: in vivo; settings: mice
How it was run: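 Naive mice, 3 per group, each given a single dose: 2 mg kg⁻¹ i.v. (male CD-1), 2 mg kg⁻¹ s.c. (male C57/BL6) or 30 mg kg⁻¹ s.c. (female Nu/Nu). Composite blood samples were taken over 24 h and measured by HPLC–MS/MS. Parameters came from noncompartmental analysis of mean blood concentration–time profiles; AUC by linear trapezoidal rule.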

SKM-1 tumors = assay: Pharmacodynamics in SKM-1 tumors; type: in vivo, mouse; settings: SKM-1, 45 mg kg^−1, 8 d of dosing
How it was run: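 SKM-1 subcutaneous xenografts in NOD-scid mice, 3 per group (24 total). Compound given s.c. twice daily in 10% captisol (pH 4.5–5) at 10 ml kg⁻¹. Tumors and blood collected 6 h after the last dose on day 8.5. Tumors assayed for global 5-methylcytosine; blood drug levels by HPLC–MS/MS after acetonitrile precipitation.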

[10] = target: other methyltransferases (n = 34); assay: Methyltransferase selectivity panel; type: biochemical; settings: read-out: IC50 values, methyltransferase panel
How it was run: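 Methyltransferase panel run at Reaction Biology with HotSpot technology in IC50 format (10-point, threefold serial dilution).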

H1507Y mutant DNMT1 = assay: Radioactive SPA, H1507Y DNMT1; type: biochemical, human
kinases (n = 369) = assay: Kinase selectivity panel; type: biochemical; settings: read-out: IC50 values, kinase panel, panel tested at 10 μM
How it was run: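 Kinase panel run at Reaction Biology with HotSpot technology, compound at a single concentration of 10 μM. PIM1, PKD2/PRKD2 and DYRK2 were run in IC50 format (10-point, threefold serial dilution).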

[11] = mouse, in vivo, sc
DNMT1 [12] = target: T1, DNMT1; assay: Radioactive SPA, DNMT1, 40-mer hemi-methylated DNA; type: biochemical; settings: read-out: DNMT1 IC50
[13] = test system: bacterial M.SssI CpG DNMT; settings: cited from earlier work
DNMT1 [14] = settings: cited from earlier work
DNMT3A = settings: cited from earlier work
DNMT1 (729-1600) = DNMT1 (729-1600) (human, UniProt P26358 729-1600); assay: X-ray crystallography
Chain of DNMT1 (729-1600) (P26358 729-1600): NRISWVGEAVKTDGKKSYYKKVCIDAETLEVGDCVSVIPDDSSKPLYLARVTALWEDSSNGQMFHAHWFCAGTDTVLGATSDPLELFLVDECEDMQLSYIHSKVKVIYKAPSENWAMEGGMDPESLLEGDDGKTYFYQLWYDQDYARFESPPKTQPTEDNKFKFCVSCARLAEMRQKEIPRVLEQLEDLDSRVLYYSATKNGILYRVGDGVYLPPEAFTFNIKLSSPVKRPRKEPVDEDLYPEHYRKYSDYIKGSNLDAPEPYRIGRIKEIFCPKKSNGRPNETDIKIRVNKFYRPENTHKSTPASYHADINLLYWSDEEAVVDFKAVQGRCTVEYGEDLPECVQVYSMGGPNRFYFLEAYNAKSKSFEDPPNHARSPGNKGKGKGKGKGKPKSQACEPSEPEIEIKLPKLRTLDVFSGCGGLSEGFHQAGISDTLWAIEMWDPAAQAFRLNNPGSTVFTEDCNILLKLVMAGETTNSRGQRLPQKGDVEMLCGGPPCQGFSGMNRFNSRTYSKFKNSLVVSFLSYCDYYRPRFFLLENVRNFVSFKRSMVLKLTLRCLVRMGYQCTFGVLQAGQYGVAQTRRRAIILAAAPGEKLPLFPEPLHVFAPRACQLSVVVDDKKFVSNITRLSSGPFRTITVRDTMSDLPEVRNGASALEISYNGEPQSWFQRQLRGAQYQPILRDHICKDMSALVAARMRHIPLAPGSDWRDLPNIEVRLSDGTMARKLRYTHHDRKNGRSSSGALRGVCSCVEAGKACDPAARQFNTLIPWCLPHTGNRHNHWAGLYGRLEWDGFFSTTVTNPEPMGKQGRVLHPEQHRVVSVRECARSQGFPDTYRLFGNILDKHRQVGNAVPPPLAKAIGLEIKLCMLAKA

Molecule: Nc1ncn([C@H]2C[C@H](O)[C@@H](CO)O2)c(=O)n1 [DAC, decitabine, reference compound]
onset of cell death (negative GDI) (MV4–11 cells [1]; MV4–11): 2 days
tumor growth inhibition relative to vehicle (SKM-1 xenograft; SKM-1, intraperitoneal three times weekly, not statistically significant): 18%
cell lines with negative growth–death index (GDI) ([2]; day 6): 80%
concentration above which DNA hypomethylation and gene activation diminish (MV4–11 cells [3]): above 350 nM
lowest dose with accumulation of γH2AX (DNA damage) [4]: 16 nM
neutrophils, red blood cells, platelets ([5]; day 28, DAC intraperitoneal three times weekly): statistically significant decreases
tumor growth inhibition relative to vehicle (MV4–11 xenograft; MV4–11, intraperitoneal three times weekly, not statistically significant): 57%
survival benefit over vehicle [6]: 13 days

chemical stability [7]: chemically stable
nonspecific DNA binding ([8]; 100 μM compound): did not bind DNA nonspecifically
Tm of hemi-methylated hairpin oligonucleotide ([8]; with DMSO or 100 μM compound): 77.5 °C
reversibility of DNMT1 inhibition (DNMT1 [9]): rapidly reversible inhibition
Molecule: CCc1c(C#N)c(SC(C(N)=O)c2ccccc2)nc(N(C)C)c1C#N (stereo not drawn) [GSK3484862]
IC50 (Gla1): > 50000 nM

Molecule: CCc1c(C#N)c(SC(C(N)=O)c2ccccc2)nc(N2CCC(N)CC2)c1C#N (stereo not drawn) [GSK3685032]
onset of growth inhibition (MV4–11 cells [1]; AML lines, 6 d time course): ≥ 3 days
dose giving clear tumor regression (SKM-1 xenograft; SKM-1, subcutaneous twice daily): ≥ 30 mg/kg
animals maintaining tumor volumes ≤200 mm^3 while off drug (SKM-1 xenograft; SKM-1, ≥30 mg kg^−1, 4-week observation after dosing): ≥ 60%
covalent binding to DNMT1 (Murine DNMT1 (731–1602)): noncovalent
IC50 ([2]; read-out: median growth IC50 (gIC50), day 6, median of panel): 640 nM
additional loss of global DNA methylation versus DAC (MV4–11 cells [3]): 13%
maximal response, loss of global DNA methylation (MV4–11 cells [3]): 83%
effects on DNMT3A, DNMT3B or γH2AX [4]: no immediate effects
cellular target engagement (DNMT1 thermal stabilization) (DNMT1 in HepG2 cells): stabilization of DNMT1
blood half-life (Mouse pharmacokinetics): > 1.8 h
clearance (Mouse pharmacokinetics): low clearance
volume of distribution (Mouse pharmacokinetics): moderate volume of distribution
neutrophils, red blood cells, platelets ([5]; day 28, 1 or 5 mg kg^−1): no statistically significant changes
dose giving clear tumor regression (MV4–11 xenograft; MV4–11, subcutaneous twice daily): ≥ 30 mg/kg
animals maintaining tumor volumes ≤200 mm^3 while off drug (MV4–11 xenograft; MV4–11, ≥30 mg kg^−1, 4-week observation after dosing): ≥ 60%
maximal loss of DNA methylation in tumors (SKM-1 tumors): 46%
IC50 [10]: > 10000 nM
reduction in inhibition of H1507Y mutant versus wild-type DNMT1 (H1507Y mutant DNMT1): > 350 fold
IC50 (kinases (n = 369)): > 10000 nM
well tolerated dose [11]: at least 45 mg kg^−1
mice surviving nearly 7 weeks after dosing ended [6]: 50%
survival benefit over vehicle [6]: > 43 days

IC50 (DNMT1 [12]): 110 ± 20 nM
Molecule: CCc1c(C#N)c(SCc2ccc(N(C)S(C)(=O)=O)cc2)nc(N(C)CCNC)c1C#N [GSK3830052]

Molecule: O=C(O)C(Cc1c[nH]c2ccccc12)N1C(=O)c2ccccc2C1=O (stereo not drawn) [RG-108]
IC50 [13]: 12 nM

Molecule: Nc1ncnc2c1ncn2[C@@H]1O[C@H](CSCC[C@H](N)C(=O)O)[C@@H](O)[C@H]1O [SAH, S-adenosyl-L-homocysteine, reference compound]
reduction in inhibition of H1507Y mutant versus wild-type DNMT1 (H1507Y mutant DNMT1): not observed

Molecule: Cc1cc(Nc2ccc(NC(=O)c3ccc(Nc4ccnc5ccccc45)cc3)cc2)nc(N)n1 [SGI-1027]
cell growth (MV4–11 cells [1]; MV4–11, day 6): inhibited cell growth
activity against DNMT1 (DNMT1 [14]): low μM activity
activity against DNMT3A (DNMT3A): low μM activity

B1: 12-bp hemi-methylated DNA with zebularine (dsDNA)
DNA 1: GAGGCCGCCTGC
DNA 2: GCAGGCGGCCTC
modifications: strand 1 C6 = 5-methylcytosine (M); strand 2 C6 = zebularine (Z, in place of target cytidine)
binding result (DNMT1 (729-1600)): binds
